Assay results taken from ChEMBL document CHEMBL3352720, “Novel alkylphospholipid-DTC hybrids as promising agents against endocrine related cancers acting via modulation of Akt-pathway” (Eur J Med Chem, 2014).

How the values were obtained:
MCF7 [1] = experiment: Antiproliferative activity against human MCF7 cells assessed as inhibition of cell proliferation incubated for 18 hrs followed by MTT addition for 4 hrs by MTT assay; type: functional, cell-based
How it was run: (§1)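 MTT assay. Cells were grown in DMEM with 10% FBS at 37 °C, 5% CO2, 90% relative humidity. 1 × 10⁴ cells per well were seeded and held 24 h, then exposed to compounds diluted in culture medium for 18 h. MTT (5 mg/mL stock) was added for a further 4 h.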

[2] = Antiproliferative activity against human DU145 cells assessed as inhibition of cell proliferation incubated for 18 hrs followed by MTT addition for 4 hrs by MTT assay; type: functional, cell-based; details: DU-145; how it was run: as §1
MDA-MB-231 = experiment: Antiproliferative activity against human MDA-MB-231 cells assessed as inhibition of cell proliferation incubated for 18 hrs followed by MTT addition for 4 hrs by MTT assay; type: functional, cell-based; how it was run: as §1
[3] = Antiproliferative activity against human PC3 cells assessed as inhibition of cell proliferation incubated for 18 hrs followed by MTT addition for 4 hrs by MTT assay; type: functional, cell-based; details: PC-3; how it was run: as §1
HEK293 = experiment: Antiproliferative activity against HEK293 cells assessed as inhibition of cell proliferation incubated for 18 hrs followed by MTT addition for 4 hrs by MTT assay; type: cell-based; details: Homo sapiens; how it was run: as §1
MCF7 [4] = experiment: Induction of cell cycle arrest in human MCF7 cells assessed as accumulation at sub-diploid phase incubated for 24 hrs by propidium iodide staining based FACS assay (reference value: 7.26%); type: functional
MCF7 [5] = experiment: Induction of apoptosis in human MCF7 cells assessed as viable cells level incubated for 24 hrs by annexin-V and propidium iodide staining based flow cytometry (reference value: 89.58%); type: functional
MCF7 [6] = experiment: Induction of apoptosis in human MCF7 cells assessed as late apoptotic cells level incubated for 24 hrs by annexin-V and propidium iodide staining based flow cytometry (reference value: 1.85%); type: functional
MCF7 [7] = experiment: Induction of apoptosis in human MCF7 cells assessed as early apoptotic cells level incubated for 24 hrs by annexin-V and propidium iodide staining based flow cytometry (reference value: 6.42%); type: functional
MCF7 [8] = experiment: Induction of apoptosis in human MCF7 cells assessed as necrotic cells level incubated for 24 hrs by annexin-V and propidium iodide staining based flow cytometry (reference value: 2.15%); type: functional
MCF7 [9] = experiment: Induction of cell cycle arrest in human MCF7 cells assessed as accumulation at G2/M phase incubated for 24 hrs by propidium iodide staining based FACS assay (reference value: 1.47%); type: functional
MCF7 [10] = experiment: Induction of cell cycle arrest in human MCF7 cells assessed as accumulation at G0/G1 phase incubated for 24 hrs by propidium iodide staining based FACS assay (reference value: 53.32%); type: functional
MCF7 [11] = experiment: Induction of mitochondrial membrane potential loss in human MCF7 cells assessed as increase in JC1 dye monomer green fluorescence incubated for 24 hrs by JC1 dye based flow cytometry (reference value: 1.78%); type: functional
MCF7 [12] = experiment: Induction of cell cycle arrest in human MCF7 cells assessed as accumulation at S phase incubated for 24 hrs by propidium iodide staining based FACS assay (reference value: 45.21%); type: functional

Compound	IC50 (MCF7 [1]) [µM]	IC50 [2] [µM]	IC50 (MDA-MB-231) [µM]	IC50 [3] [µM]	IC50 (HEK293) [µM]	Activity (MCF7 [4]) [%]	Activity (MCF7 [5]) [%]	Activity (MCF7 [6]) [%]	Activity (MCF7 [7]) [%]	Activity (MCF7 [8]) [%]	Activity (MCF7 [9]) [%]	Activity (MCF7 [10]) [%]	Activity (MCF7 [11]) [%]	Activity (MCF7 [12]) [%]
CCCCCCCCCCOP(=O)(O)OCCSC(=S)N1CCN(C)CC1	99.6	82.3	29	80	> 100									
CCCCCCCCOP(=O)(O)OCCSC(=S)N1CCN(C)CC1	46	> 100	58.5	> 100	86									
CCCCCCCCOP(=O)(O)OCCSC(=S)N1CCCC1	53	47.1	69	> 100	28.3									
CCCCCCOP(=O)(O)OCCSC(=S)N1CCN(C)CC1	58	> 100	73	> 100	> 100									
CCCOP(=O)(O)OCCSC(=S)N1CCCC1	73	> 100	67	> 100	> 100									
CCCCCCCCOP(=O)(O)OCCSC(=S)N1CCCCC1	26	> 100	11.9	> 100	69									
CCCCCCCCCCCCCCCCOP(=O)([O-])OCC[N+](C)(C)C [MILTEFOSINE]	34.7	25.8	2.08	19.9		3.48	43.6	9.43	44.84	2.15	2.14	64.8	50.05	33.07
CCCOP(=O)(O)OCCSC(=S)N1CCCCCC1	74	86.1	38	> 100	54									
CCCCCCOP(=O)(O)OCCSC(=S)N1CCCC1	100	> 100	54	> 100	> 100									
CCCCCCCCCCCCCCCCOP(=O)(O)OCCSC(=S)N1CCCCCC1	> 100	17.6	> 100	32.1	> 100									
CCCCCCOP(=O)(O)OCCSC(=S)N1CCCCC1	62	> 100	85	> 100	> 100									
CCCCCCOP(=O)(O)OCCSC(=S)N1CCCCCC1	55	77.4	17.2	> 100	70.5									
CCCCCCCCOP(=O)(O)OCCSC(=S)N1CCCCCC1	78	59.1	27	56.8	> 100									
CCCCCCCCCCOP(=O)(O)OCCSC(=S)N1CCCCCC1	43.3	23.9	11.4	32.9	70									
CCCCCCCCCCCCCCCCOP(=O)(O)OCCSC(=S)N1CCN(C)CC1	> 100	49.3	> 100	95.2	> 100									
CCCCCCCCCCOP(=O)(O)OCCSC(=S)N1CCCC1	70	46.1	67	56.1	> 100									
CCCCCCCCCCCCCCCCOP(=O)(O)OCCSC(=S)N1CCCC1	72	28.9	69	65.7	> 100									
CCCOP(=O)(O)OCCSC(=S)N1CCCCC1	> 100	> 100	68	> 100	> 100									
CCCOP(=O)(O)OCCSC(=S)N1CCN(C)CC1	59	> 100	62	> 100	39.6									
